For orientation: MIC means the lowest concentration found to suppress growth.

In brackets after ≈: the same amount, converted by molar mass.

In test [1] the test system is Candida albicans. Nature of the test: Antifungal activity against Candida albicans ATCC 10231 at pH 5.6 after 5 days in presence of 10% beef serum. The test is classed as functional.
Test [2] deals with Candida albicans. Briefly: Antifungal activity against Candida albicans ATCC 10231 at pH 5.6 after 20 h in absence of 10% beef serum. Conditions: ATCC 10231, 20 h.
The subject of test [3] is Mucor mucedo. Nature of the test: Antifungal activity against Mucor mucedo ATCC 7941 at pH 7 after 20 h in absence of 10% beef serum. To be noted: ATCC 7941, 20 h.
Test [4] relates to Candida albicans. Nature of the test: Antifungal activity against Candida albicans ATCC 10231 at pH 7 after 20 h in absence of 10% beef serum. To be noted: ATCC 10231, 20 h.
Test [5] deals with Mucor mucedo. Nature of the test: Antifungal activity against Mucor mucedo ATCC 7941 at pH 5.6 after 5 days in absence of 10% beef serum. The test is classed as functional.
The subject of test [6] is Trichophyton mentagrophytes. Briefly: Antifungal activity against Trichophyton mentagrophytes ATCC 9129 at pH 5.6 after 5 days in absence of 10% beef serum. The test is classed as functional. The method, boiled down:
(§1)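 Agar-dilution MIC in Sabouraud dextrose agar at pH 5.6 or 7.0, with or without 10% beef serum. Plates were incubated at 28 °C for 5 days. MIC is the lowest concentration (µg/mL) giving 100% inhibition. Steps were 1 µg/mL up to 10, 2 µg/mL from 10–20, and 10 µg/mL from 20–100; 100 µg/mL was the top level, and no inhibition there is scored as >100.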

Test [7] deals with Aspergillus niger. Briefly: Antifungal activity against Aspergillus niger ATCC 1004 at pH 5.6 after 5 days in absence of 10% beef serum. The test is classed as functional. The method, boiled down:
as §1

Test [8] deals with Aspergillus niger. Nature of the test: Antifungal activity against Aspergillus niger ATCC 1004 at pH 7 after 5 days in presence of 10% beef serum. The test is classed as functional. The method, boiled down: as §1
The test system of test [9] is Aspergillus niger. Nature of the test: Antifungal activity against Aspergillus niger ATCC 1004 at pH 7 after 5 days in absence of 10% beef serum. The test is classed as functional. The method, boiled down: as §1
Test [10] has as its system Mucor mucedo. Nature of the test: Antifungal activity against Mucor mucedo ATCC 7941 at pH 5.6 after 20 h in presence of 10% beef serum. To be noted: ATCC 7941, 20 h.
Test [11] relates to Trichophyton mentagrophytes. Nature of the test: Antifungal activity against Trichophyton mentagrophytes ATCC 9129 at pH 7 after 5 days in presence of 10% beef serum. The test is classed as functional. The method, boiled down:
as §1

The subject of test [12] is Candida albicans. Nature of the test: Antifungal activity against Candida albicans ATCC 10231 at pH 7 after 5 days in presence of 10% beef serum. The test is classed as functional.
The subject of test [13] is Trichophyton mentagrophytes. Nature of the test: Antifungal activity against Trichophyton mentagrophytes ATCC 9129 at pH 5.6 after 5 days in presence of 10% beef serum. The test is classed as functional. The method, boiled down: as §1
The subject of test [14] is Mucor mucedo. Nature of the test: Antifungal activity against Mucor mucedo ATCC 7941 at pH 7 after 20 h in presence of 10% beef serum. Conditions: ATCC 7941, 20 h.
Test [15] concerns Trichophyton mentagrophytes. Nature of the test: Antifungal activity against Trichophyton mentagrophytes ATCC 9129 at pH 7 after 5 days in absence of 10% beef serum. The test is classed as functional. The method, boiled down: as §1
Test [16] deals with Aspergillus niger. Nature of the test: Antifungal activity against Aspergillus niger ATCC 1004 at pH 5.6 after 5 days in presence of 10% beef serum. The test is classed as functional. The method, boiled down:
as §1

Test [17] concerns Candida albicans. Briefly: Antifungal activity against Candida albicans ATCC 10231 at pH 5.6 after 5 days in absence of 10% beef serum. The test is classed as functional.
Test [18] deals with Mucor mucedo. Briefly: Antifungal activity against Mucor mucedo ATCC 7941 at pH 7 after 5 days in absence of 10% beef serum. The test is classed as functional.
The test system of test [19] is Mucor mucedo. Briefly: Antifungal activity against Mucor mucedo ATCC 7941 at pH 5.6 after 5 days in presence of 10% beef serum. The test is classed as functional.
In test [20] the test system is Candida albicans. Nature of the test: Antifungal activity against Candida albicans ATCC 10231 at pH 7 after 5 days in absence of 10% beef serum. The test is classed as functional.
Test [21] concerns Mucor mucedo. Nature of the test: Antifungal activity against Mucor mucedo ATCC 7941 at pH 7 after 5 days in presence of 10% beef serum. The test is classed as functional.
The mark [22] stands for this setting: Candida albicans, ATCC 10231, 120 h, read-out: MIC.
Where [23] appears, read: Mucor mucedo, ATCC 7941, 120 h, read-out: MIC.
Setting [24] is: Trichophyton mentagrophytes, ATCC 9129, 120 h, read-out: MIC.
The mark [25] stands for this setting: Aspergillus niger, ATCC 1004, 120 h, read-out: MIC.

Consider `COC(=O)[C@@H](F)[C@@H](Br)C(=O)OC` (relative stereo), for which the MIC is 14 µg/mL with Candida albicans [1] (setting [22]); 9 µg/mL (≈ 37 µM) in the test with Candida albicans [2]; 8 µg/mL (≈ 32.9 µM) with Mucor mucedo [3]; 20 µg/mL (≈ 82.3 µM) with Candida albicans [4]; 7 µg/mL (≈ 28.8 µM) in the test on Mucor mucedo [5] (setting [23]); under 1 µg/mL in test [6] (setting [24]). In addition, the MIC with Aspergillus niger [7] (setting [25]) was 20 µg/mL (≈ 82.3 µM); in the test on Aspergillus niger [8] (setting [25]) it was 40 µg/mL; in the test with Aspergillus niger [9] (setting [25]), 40 µg/mL (≈ 165 µM); in the test on Mucor mucedo [10] it was 8 µg/mL; in test [11] (setting [24]), 5 µg/mL; in the test with Candida albicans [12] (setting [22]), 30 µg/mL. For the same molecule, the minimal inhibitory concentration (MIC) in [13] (setting [24]) came out at 2 µg/mL; with Mucor mucedo [14], 12 µg/mL; in test [15] (setting [24]), 2 µg/mL (≈ 8.23 µM); with Aspergillus niger [16] (setting [25]), 20 µg/mL.
In the case of `COC(=O)C(Br)C(Br)C(=O)OC` (racemic), the MIC in the test with Candida albicans [1] stood at 20 µg/mL; in the test with Mucor mucedo [5], 6 µg/mL (≈ 19.7 µM); in the test with Candida albicans [17], 16 µg/mL (≈ 52.6 µM); in test [6] it was 2 µg/mL (≈ 6.58 µM); with Aspergillus niger [7], 14 µg/mL (≈ 46.1 µM); in the test on Mucor mucedo [18], 8 µg/mL (≈ 26.3 µM). The minimum inhibitory concentration (MIC) in the test with Aspergillus niger [8] stood at 40 µg/mL; in the test with Aspergillus niger [9], 40 µg/mL (≈ 132 µM); in test [11] it was 10 µg/mL; in the test with Candida albicans [12] it was 60 µg/mL; in test [13] it was 4 µg/mL; with Mucor mucedo [19], 9 µg/mL. Also, the minimal inhibitory concentration (MIC) in the test with Candida albicans [20] turned out to be 30 µg/mL (≈ 98.7 µM); with Mucor mucedo [21] it was 14 µg/mL; in [15], 4 µg/mL (≈ 13.2 µM); with Aspergillus niger [16] it was 30 µg/mL.
As to `COC(=O)[C@H](F)[C@@H](Br)C(=O)OC` (relative stereo), the MIC is 8 µg/mL with Candida albicans [1] (setting [22]); 6 µg/mL (≈ 24.7 µM) with Candida albicans [2]; 14 µg/mL (≈ 57.6 µM) in the test on Mucor mucedo [3]; 16 µg/mL (≈ 65.8 µM) against Candida albicans [4]; 12 µg/mL (≈ 49.4 µM) in the test on Mucor mucedo [5] (setting [23]); under 1 µg/mL in test [6] (setting [24]). Further, the MIC in the test on Aspergillus niger [7] (setting [25]) came out at 12 µg/mL (≈ 49.4 µM); in the test on Aspergillus niger [8] (setting [25]), 40 µg/mL; in the test with Aspergillus niger [9] (setting [25]), 30 µg/mL (≈ 123 µM); in the test on Mucor mucedo [10] it was 12 µg/mL; in test [11] (setting [24]) it was 6 µg/mL; in the test with Candida albicans [12] (setting [22]) it was 16 µg/mL. Moreover, the MIC in test [13] (setting [24]) is 3 µg/mL; in the test on Mucor mucedo [14] it was 20 µg/mL; in test [15] (setting [24]), 3 µg/mL (≈ 12.3 µM); with Aspergillus niger [16] (setting [25]), 14 µg/mL.
In the case of `COC(=O)C(Br)C(Br)C(=O)OC` (stereo in doubt), the minimal inhibitory concentration (MIC) in the test on Candida albicans [1] (setting [22]) came out at 30 µg/mL; with Candida albicans [2] it was 20 µg/mL (≈ 65.8 µM); in the test with Mucor mucedo [3] it was 12 µg/mL (≈ 39.5 µM); against Candida albicans [4], 50 µg/mL (≈ 165 µM); in the test with Mucor mucedo [5] (setting [23]), 6 µg/mL (≈ 19.7 µM); in test [6] (setting [24]), 2 µg/mL (≈ 6.58 µM). Besides, the minimum inhibitory concentration (MIC) against Aspergillus niger [7] stood at 30 µg/mL (≈ 98.7 µM); in the test on Aspergillus niger [8] it was 90 µg/mL; in the test on Aspergillus niger [9] (setting [25]), 60 µg/mL (≈ 197 µM); in the test on Mucor mucedo [10] it was 14 µg/mL; in [11] (setting [24]), 20 µg/mL; in the test on Candida albicans [12] (setting [22]), 70 µg/mL. The minimum inhibitory concentration (MIC) was 12 µg/mL in test [13], 30 µg/mL in the test on Mucor mucedo [21], 9 µg/mL (≈ 29.6 µM) in [15] and 50 µg/mL in the test with Aspergillus niger [16] (setting [25]).

The record behind these values is ChEMBL document CHEMBL3244142, “Antifungal properties of 2-bromo-3-fluorosuccinic acid esters and related compounds” (1977).
